Results on one compound are retold here after ChEMBL document CHEMBL1148296, “Syntheses, calcium channel agonist-antagonist modulation activities, and nitric oxide release studies of nitrooxyalkyl 1,4-dihydro-2,6-dimethyl-3-nitro-4-(2,1,3-benzoxadiazol-4-yl)pyridine-5-carboxylate racemates, enantiomers, and diastereomers” (J Med Chem, 2004).

Experiment [1] is filed under the species Cavia porcellus. Nature of the experiment: In vitro nitric oxide release incubated in the absence of N-acetyl-cysteamine in phosphate buffer. It counts as functional. The essentials:
(§1)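 Compound (0.0075 mmol) stirred under argon at 37 °C for 1 h in 0.1 M phosphate buffer pH 7.40/acetonitrile 1:1; line 6 with N-acetylcysteamine 1 equiv per ONO2, line 5 without. After air exposure, Griess reagent 10 min, A540; nitrite quantified against 3–24 µM NaNO2 standards; % NO from one ONO2, control without compound, n = 3.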

Experiment [2] is filed under the species Cavia porcellus. Nature of the experiment: In vitro nitric oxide release incubated in the presence of N-acetyl-cysteamine in phosphate buffer. It counts as functional. Put shortly:
as §1

Regarding `O=[N+]([O-])OCC(CO[N+](=O)[O-])O[N+](=O)[O-]` [NITROGLYCERIN], the Release in the experiment filed under Cavia porcellus [1] was determined as 0.18%; in the experiment listed under Cavia porcellus [2] it was 5.3%.
